Screens from PubChem BioAssay.
Sampled rows, rich in hits. Any-hit rate of the full collection: about 2%.
RAD54 branch: RAD54 (human) branch migration inhibition | Q92698 | RAD54 Holliday junction branch migration, FAM/BHQ fluorescence | inhibition, % at 10.4 µM | hit rate 0.14% among 360,000 | AID 602329;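 active = mean normalized replicate activity at least 40 and at least half of replicates scoring 40 or more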;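 also: inhibitors cause a drop in the FAM fluorescence signal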
Target sequence (Q92698 whole entry, looked up): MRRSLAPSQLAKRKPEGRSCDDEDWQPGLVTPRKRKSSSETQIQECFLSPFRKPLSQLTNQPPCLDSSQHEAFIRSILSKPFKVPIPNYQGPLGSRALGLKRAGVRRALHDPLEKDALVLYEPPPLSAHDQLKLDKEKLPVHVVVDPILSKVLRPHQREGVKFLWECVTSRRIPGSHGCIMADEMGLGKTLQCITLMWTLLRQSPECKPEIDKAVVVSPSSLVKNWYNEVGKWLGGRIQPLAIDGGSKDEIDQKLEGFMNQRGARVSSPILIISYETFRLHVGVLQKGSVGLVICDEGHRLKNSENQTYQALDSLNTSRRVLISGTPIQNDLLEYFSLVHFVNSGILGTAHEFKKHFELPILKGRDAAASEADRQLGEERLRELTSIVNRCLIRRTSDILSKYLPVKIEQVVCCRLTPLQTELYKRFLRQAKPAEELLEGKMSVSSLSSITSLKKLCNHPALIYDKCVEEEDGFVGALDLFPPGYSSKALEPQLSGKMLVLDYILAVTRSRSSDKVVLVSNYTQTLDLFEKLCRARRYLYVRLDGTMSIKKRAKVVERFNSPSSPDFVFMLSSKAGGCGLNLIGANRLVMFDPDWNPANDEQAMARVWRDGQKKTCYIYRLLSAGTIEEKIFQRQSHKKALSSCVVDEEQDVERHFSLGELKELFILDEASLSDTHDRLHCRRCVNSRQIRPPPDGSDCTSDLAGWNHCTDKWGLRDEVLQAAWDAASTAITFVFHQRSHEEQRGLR
PglD inh: inhibitors of Campylobacter jejuni PglD acetyltransferase. AID 602405. inhibition, % at 12.5 µM. purified PglD enzyme, DTNB colorimetric CoA detection. hit rate 0.098% among 360,000; in the data active = inhibition above about 16%, passing the limit was not always enough
Xi reactivation: X-chromosome reactivation activator; XiGFP mouse fibroblasts, % GFP-positive cells imaging, 3 d; cells co-treated with 5-aza-dC sensitizer; scaled so ellipticine positive control = 100%; activation, % at 7.58 µM; hit rate 0.055% among 360,000; AID 743238;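 active = mean normalized replicate activation at least 10% and every replicate at or above 10%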
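Material: XiGFP fibroblasts, SV40-immortalized. Buffer or medium: DMEM plus 5-aza-dC sensitizer. Compound: single concentration per compound, delivered by pin transfer. Times: 3 days compound exposure. Controls: ellipticine 6 µM.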
RAD52 anneal inh: RAD52 (human) annealing inhibition; recombinant RAD52 DNA annealing, FRET fluorescence; inhibition, % at 18.7 µM; hit rate 0.46% among 360,000; AID 651710;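 active = every replicate showing at least 50% inhibition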
E-sel inducer: induces E-selectin expression in human endothelial cells; activation, % at 7.58 µM; HUVEC E-selectin immunofluorescence imaging; normalized: neutral wells 0, TNF-alpha wells 100; hit rate 0.37% among 260,000; P16581;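 active = mean E-selectin-positive cell signal at least 10% of the positive control, reached in at least 60% of replicates, without over 20% cell loss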
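Test system: HUVEC | Signal: Immunofluorescence imaging | Read-out: Percent E-selectin-positive cells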
Ecoli rRNA inh: inhibits bacterial ribosomal RNA function over humanized ribosomes; E. coli WT GFP vs humanized-ribosome RFP mutants, fluorescence, 24 h; active compounds read low; DMSO median 0, no signal -100; GFP signal change (wild-type ribosome), % (concentration not given with the values); hit rate 1.6% among 350,000;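 active = significant combined selectivity score with lowered wild-type GFP, culture density cut under 30%, mutant RFP and density less affected; inactive = any of these conditions unmet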
Of the large screens only hits and unclear results are named; the others gave an inactive call; ! = not confirmed by another sample.

O=Cc1cc(N=Nc2ccc(S(=O)(=O)O)cc2)ccc1O	Ecoli rRNA inh -20 (no result: RAD54 branch, PglD inh)
COc1ccc(NS(=O)(=O)c2ccc(NC(=O)c3ccccc3)cc2)nn1	none (no result: RAD54 branch, PglD inh, E-sel inducer)
Cc1ccc(NC(=O)CN(C)Cc2ccc(Cl)cc2)cc1	Ecoli rRNA inh -30 (no result: RAD54 branch, PglD inh)
CCOc1ccccc1N1CCN(C(=O)c2ccccc2OCc2c(C)noc2C)CC1	Ecoli rRNA inh -16.0 (no result: E-sel inducer)
O=C(NCCN1CCOCC1)c1ccc2c(c1)N(Cc1cccc(F)c1)C(=O)c1ccccc1S2	none (no result: RAD54 branch, PglD inh, E-sel inducer)
O=C(N/N=C\c1c(O)ccc2ccccc12)c1ccc(S(=O)(=O)N2CCCCC2)cc1	Xi reactivation 48.2 (no result: RAD54 branch, PglD inh, RAD52 anneal inh, E-sel inducer, Ecoli rRNA inh)
Cc1cccc(NC(=O)c2ccc([N+](=O)[O-])o2)c1C	none
CCN(CC)S(=O)(=O)c1cc(NS(=O)(=O)c2cccc(Cl)c2Cl)ccc1C	Ecoli rRNA inh -38.0
O=C(C[C@H]1C[C@@H]2c3cc(NS(=O)(=O)c4ccc(F)cc4)ccc3O[C@@H]2[C@H](CO)O1)N1CCOCC1	none
CO[C@H](CN(C)S(=O)(=O)c1ccccc1)[C@@H](C)CN(C(=O)Nc1ccccc1F)[C@H](C)CO	none
Cc1ccccc1S(=O)(=O)NCC[C@H]1CC[C@@H](NC(=O)C2CCOCC2)[C@@H](CO)O1	none
O=C1O[C@@H](c2ccccc2)[C@@H](c2ccccc2)N2[C@@H](c3ccccc3OCCO)[C@]3(C(=O)Nc4ccc(C#CCCO)cc43)[C@@H](C(=O)N3CCN(c4ncccn4)CC3)[C@H]12	RAD52 anneal inh 76.2 (no result: Xi reactivation, E-sel inducer, Ecoli rRNA inh)
CN(C)CC(=O)N1CCCCN2[C@@H](CO)[C@H](c3ccc(/C=C/c4ccccc4)cc3)[C@@H]2C1	RAD52 anneal inh 68.8
C[C@H]1CN([C@@H](C)CO)C(=O)c2cc(NS(=O)(=O)c3ccc(F)cc3)ccc2O[C@H]1CN(C)Cc1ccncc1	none
C[C@H](CO)N1C[C@H](C)[C@@H](CN(C)Cc2ccc(Oc3ccccc3)cc2)Oc2ccc(NS(=O)(=O)c3cccs3)cc2CC1=O	none
COc1ccc2c3c(n(C)c2c1)[C@@H](CO)NCC31CCN(S(=O)(=O)c2cccc(F)c2)CC1	none (no result: RAD54 branch, PglD inh, RAD52 anneal inh, E-sel inducer)
CCc1nc2oc3ccccc3c(=O)c2c(=O)n1-c1ccc(C)cc1	none
N#Cc1c(-c2ccco2)ccn(Cc2cccc(F)c2)c1=O	Ecoli rRNA inh -17
O=C1O[C@@H](c2ccccc2)[C@@H](c2ccccc2)N2[C@@H](c3ccc(OCCO)cc3)[C@]3(C(=O)Nc4ccc(C#CCCO)cc43)[C@@H](C(=O)N3CCN(c4ncccn4)CC3)[C@H]12	RAD52 anneal inh 51.9 (no result: Xi reactivation, E-sel inducer, Ecoli rRNA inh)
CC(C)n1cc(CN2CCCC(C(=O)Nc3cccc(-c4cc5ccccc5[nH]4)c3)C2)cn1 (stereo unspecified)	none (no result: E-sel inducer)
O=C(/C=C/c1ccccc1)c1ccc2c(c1)OCO2	Ecoli rRNA inh -24
CCOc1ccc2nc(SCC(=O)NCC3CCCO3)sc2c1 (stereo unspecified)	none (no result: E-sel inducer)
COC(=O)Cc1[nH]n(-c2nc3ccccc3s2)c(=O)c1C(C)=Nc1ccc(C)cc1	Ecoli rRNA inh -26 (no result: RAD54 branch, PglD inh, E-sel inducer)
O=[N+]([O-])c1ccccc1N/N=C1\CC2CC=CC12 (stereo unspecified)	Ecoli rRNA inh -29 (no result: RAD54 branch, PglD inh)
Cc1ccc(-c2csc(N/N=C/c3ccco3)n2)cc1	none (no result: Xi reactivation, RAD52 anneal inh, E-sel inducer, Ecoli rRNA inh)
CCCCn1c(N)c(Sc2ccc(Cl)cc2)c(=O)[nH]c1=O	Ecoli rRNA inh -21 (no result: Xi reactivation, E-sel inducer)
COc1ccc(NC(=O)N2C[C@@H]3N[C@H](C2)C3c2ccc(-c3cccc(F)c3)cc2)cc1 (stereo partly specified)	none (no result: RAD54 branch, PglD inh)
O=C(Cc1ccccn1)NCC[C@H]1CC[C@H](NC(=O)c2ccccc2F)[C@H](CO)O1	none
C/C=C/c1ccc(C2[C@H]3CNC[C@@H]2N3Cc2cc(-c3ccccc3)on2)cc1 (stereo partly specified)	Xi reactivation inconclusive, RAD52 anneal inh 52! (no result: RAD54 branch, PglD inh)
COc1cc2nc(N3CCN(C(=O)C4COc5ccccc5O4)CC3)nc(N)c2cc1OC (stereo unspecified)	E-sel inducer 60.6 (no result: Ecoli rRNA inh)
CNC[C@@H]1Oc2ncc(-c3ccccc3F)cc2C(=O)N([C@@H](C)CO)C[C@@H]1C	none
CCOc1cccc2sc(NC(=O)CC)nc12	Ecoli rRNA inh -19.1 (no result: Xi reactivation, E-sel inducer)
CN1[C@H](C(=O)NCc2ccc(F)cc2)[C@@H](CO)[C@@H]2Cn3c(ccc(-c4ccccc4F)c3=O)[C@@H]21	none
CCCNC(=O)N1C[C@@H]2[C@H](c3ccccc31)[C@H](CO)N2Cc1ccccc1F	none
COc1ccccc1/C=C1\SC(=S)N(CCC(=O)Nc2cccc(O)c2)C1=O	Ecoli rRNA inh -31 (no result: E-sel inducer)
CC1CCN(Cc2cc(=O)oc3ccc(C(C)C)cc23)CC1	Ecoli rRNA inh -23
Clc1ccc(-c2csc(N/N=C\c3cccnc3)n2)cc1	Ecoli rRNA inh -21 (no result: RAD54 branch, PglD inh)
Fc1ccc(Br)cc1C1C=C(c2ccc(Br)cc2)Nc2ncnn21 (stereo unspecified)	Ecoli rRNA inh -30.0 (no result: Xi reactivation, E-sel inducer)
O=C(C[C@@H]1CC[C@H](NC(=O)C2CCOCC2)[C@@H](CO)O1)Nc1ccc(-c2ccccc2)cc1	none
COc1cccc(NC(=O)Nc2ccc3c(c2)OC[C@@H](C)NC[C@H](C)[C@@H](OC)CN(C)C3=O)c1	RAD52 anneal inh 75.6
O=C(CCCCCN1C(=O)[C@@H]2Cc3ccccc3CN2C1=O)Nc1cccc(F)c1	Ecoli rRNA inh -35
COc1ccc(OC)c(NC(=O)Cn2cc(C(=O)c3ccco3)c3ccccc32)c1	none (no result: Xi reactivation, RAD52 anneal inh, E-sel inducer, Ecoli rRNA inh)
C[C@H](CO)N1C[C@H](C)[C@H](CN(C)CC2CC2)OCCCC[C@H](C)Oc2ccc(NC(=O)Nc3ccc(C(F)(F)F)cc3)cc2C1=O	RAD52 anneal inh 54 (no result: RAD54 branch, PglD inh)
